Experimental data published in ChEMBL document CHEMBL4811300, “Design, synthesis, and biological evaluation of novel bifunctional thyrointegrin antagonists for neuroblastoma” (Bioorg Med Chem, 2021).

How the values were obtained:
SK-N-FI [1] = test: Antitumor activity against human SK-N-FI cells xenografted in Ncr nude mouse assessed as reduction of tumor weight at 3 mg/kg, sc dosed daily up to 20 days relative to control; format: functional; design: scale not given: the % may be the effect or the level left; conditions: time day <=20
In short: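 SK-N-F1 xenografts: 2 million cells per implant, 4 mice per group, with treatment starting once tumors reached 500 mm³. Dosing was 3 mg/kg s.c. once daily for 20 days (the methods say 21) against PBS vehicle control. Animals were sacrificed at study end, and tumors were excised and weighed.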

SK-N-FI [2] = test: Antitumor activity against human SK-N-FI cells xenografted in Ncr nude mouse assessed as increase in necrotic cells in tumor at 3 mg/kg, sc dosed daily up to 20 days by H and E staining based light microscopic analysis relative to control; format: functional; conditions: time day <=20
In short: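 SK-N-F1 cells (2 million per implant) were grown in mice (4 per group) until tumors reached 500 mm³. Mice were then dosed at 3 mg/kg s.c. once daily for 20 days against PBS vehicle; the methods section states 21 days. Harvested tumors were fixed in 10% formalin for at least 48 h, paraffin-embedded, sectioned and H&E stained. Necrosis, fibrosis and debris area was scored microscopically at 4X, 10X and 40X.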

[3] = Drug uptake in human SK-N-F1 cells at 10 uM measured upto 60 mins by LC-MS/MS analysis; format: ADME, cell-based; conditions: sk-n-fi, 1 h
In short: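 SK-N-F1 cells (~1M) were exposed to compound at 10 uM per the figure legend; the methods text gives 1 µM. Incubation lasted 15, 30 and 60 min. Cells were washed with PBS, pelleted at 5,000g for 10 min, homogenized in acetonitrile and extracted. The residue was reconstituted in acetonitrile/water 80/20. Quantification was by LC-MS/MS (positive ESI MRM) against 1–1000 ng/mL standards.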

Drug uptake [3]	Structure (SMILES)	Activity (SK-N-FI [1])	Activity (SK-N-FI [2])
	N=C(N)NCc1ccc(OCCOCCOCCOCCOCCOCCOCCOCCN2CCN(CCCOc3c(I)cc(Oc4c(I)cc(CC(=O)O)cc4I)cc3I)CC2)cc1	90%	98%
Active	N=C(N)NCc1cccc(I)c1 [IOBENGUANE]		
Active	CC(C)(C)OC(=O)NCc1ccc(OCCOCCOCCOCCOCCOCCOCCn2cc(COc3c(I)cc(Oc4c(I)cc(CC(=O)O)cc4I)cc3I)nn2)cc1		
